Measurements reported in publication PMC10704080 (Journal of Advanced Research, 2023).

How the values were obtained:
[1] = test system: human red blood cells (RBC); test: Haemolytic activity in human red blood cells; type: cell-based; settings: 1 h, 37 °C
In short: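 Human whole blood washed three times with 3 volumes of 0.9% NaCl, counted by haemocytometer, and resuspended in saline. Cells added to compound-containing plates, shaken 10 min, then incubated 1 h at 37 °C. Plates centrifuged at 1000 × g for 10 min to pellet cells and debris. Haemolysis read as supernatant absorbance at 405 nm.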

[2] = Cytotoxicity in HEK293 cells; type: cell-based; settings: human
In short: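 HEK293 cells (ATCC CRL-1573) counted by haemocytometer and seeded at 5000 cells/well into compound-containing plates in DMEM plus 10% FBS. Incubated 20 h at 37 °C, 5% CO2. Resazurin added (25 μg/mL final) for a further 3 h, then fluorescence read at ex 530/em 590 nm. Percent inhibition calculated against media-only and untreated-cell controls. CC50 fitted from dose-response curves with variable bottom, top and slope.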

CC[C@H](C)[C@H](NC(=O)CN)C(=O)NCC(=O)N[C@@H](C)C(=O)N[C@H](C(=O)N[C@@H](CC(C)C)C(=O)N[C@@H](CCCCN)C(=O)N[C@H](C(=O)N[C@@H](CC(C)C)C(=O)N[C@H](C(=O)N[C@H](C(=O)NCC(=O)N[C@@H](CC(C)C)C(=O)N1CCC[C@H]1C(=O)N[C@@H](C)C(=O)N[C@@H](CC(C)C)C(=O)N[C@H](C(=O)N[C@@H](CO)C(=O)N[C@@H](Cc1c[nH]c2ccccc12)C(=O)N[C@H](C(=O)N[C@@H](CCCCN)C(=O)N[C@@H](CCCNC(=N)N)C(=O)N[C@@H](CCCCN)C(=O)N[C@@H](CCCNC(=N)N)C(=O)N[C@@H](CCC(N)=O)C(=O)N[C@@H](CCC(N)=O)C(N)=O)[C@@H](C)CC)[C@@H](C)CC)[C@@H](C)O)[C@@H](C)O)C(C)C)C(C)C [Mellitin, melittin]
RBC (HC10), concentration at 10% haemolytic activity [1]: 2.7 µg/mL

O=C(CCCCCCCCCC[P+](c1ccccc1)(c1ccccc1)c1ccccc1)Nc1ccc(O)c(O)c1 [Compound 11e, (11-((3,4-dihydroxyphenyl)amino)-11-oxoundecyl)triphenylphosphonium bromide]
CC50 at 20 h [2]: 22.4 µg/mL
